ChEMBL document CHEMBL1123554, “Acetylenic nucleosides. 4. 1-beta-D-arabinofuranosyl-5-ethynylcytosine. Improved synthesis and evaluation of biochemical and antiviral properties” (1987)

What was measured:
[1] = system: Human alphaherpesvirus 1; test: Antiviral activity against DNA polymerase mutant resistant to PFA 3b(PFA) was determined at a conc of 50 uM; type: functional
Procedure, shortened: (§1)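 HSV-infected HeLa BU cells seeded in 25-cm² flasks. The next day, virus was added at a multiplicity of 3–5 PFU/cell and allowed 1 h to adsorb. Virus was then removed and growth medium with or without drug was added. Cells were held at 37 °C for 24 h, then frozen at –70 °C until titration. Yield is expressed as PFU, % of untreated control.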

[2] = system: Human alphaherpesvirus 1; test: Antiviral activity against DNA polymerase mutant resistant to KOS(parental) was determined at a conc of 50 uM; type: functional; procedure, shortened: as §1
[3] = system: Human alphaherpesvirus 1; test: Antiviral activity against DNA polymerase mutant resistant to PFA 1a (PFA) was determined at a conc of 50 uM; type: functional; procedure, shortened: as §1
[4] = system: Human alphaherpesvirus 1; test: Antiviral activity against DNA polymerase mutant resistant to PFA 5a(PFA) was determined at a conc of 50 uM; type: functional; procedure, shortened: as §1
[5] = biological target: Cytidine deaminase (Homo sapiens) (UniProt P32320); test: relative velocity was determined against deaminase purified from human acute myeloblastic leukemia cells
Cytidine deaminase (Homo sapiens), sequence (P32320 whole entry, looked up): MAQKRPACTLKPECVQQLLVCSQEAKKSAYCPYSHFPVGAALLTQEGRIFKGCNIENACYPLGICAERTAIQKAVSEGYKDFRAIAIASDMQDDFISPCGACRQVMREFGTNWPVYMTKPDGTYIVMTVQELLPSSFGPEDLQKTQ

[6] = system: Human alphaherpesvirus 1; test: Antiviral activity against HSV-1 kinase mutant resistant to S1(ACV) was determined at a conc of 50 uM; type: functional; procedure, shortened: as §1
[7] = system: Human alphaherpesvirus 1; test: Antiviral activity against HSV-1 kinase mutant resistant to SCS(parental) was determined at a conc of 50 uM; type: functional; procedure, shortened: as §1
[8] = system: Thymidine kinase (Human herpesvirus 2); test: Phosphorylating activity of viral HSV -2 (333) induced thymidine kinase relative to dThdK was determined; conditions: Human alphaherpesvirus 2
[9] = system: Human alphaherpesvirus 1; test: Antiviral activity against HSV-1 kinase mutant resistant to SCS(parental) was determined at a conc of 100 uM; type: functional; procedure, shortened: as §1
[10] = system: Human alphaherpesvirus 1; test: Antiviral activity against DNA polymerase mutant resistant to PFA 3b(PFA) was determined at a conc of 100 uM; type: functional; procedure, shortened: as §1
[11] = system: Human alphaherpesvirus 1; test: Antiviral activity against DNA polymerase mutant resistant to KOS(parental) was determined at a conc of 100 uM; type: functional; procedure, shortened: as §1
[12] = system: Human alphaherpesvirus 1; test: Antiviral activity against HSV-1 kinase mutant resistant to B3(BVdU) was determined at a conc of 100 uM; type: functional; procedure, shortened: as §1
[13] = system: Human alphaherpesvirus 1; test: Antiviral activity against HSV-1 kinase mutant resistant to B3(BVdU) was determined at a conc of 50 uM; type: functional; procedure, shortened: as §1
[14] = system: Human alphaherpesvirus 1; test: Antiviral activity against HSV-1 kinase mutant resistant to Tr7(ACV) was determined at a conc of 50 uM; type: functional; procedure, shortened: as §1
[15] = system: Human alphaherpesvirus 1; test: Antiviral activity against DNA polymerase mutant resistant to PFA 1a (PFA) was determined at a conc of 100 uM; type: functional; procedure, shortened: as §1
[16] = system: Human alphaherpesvirus 2; test: Antiviral activity against HSV-2 (333)was determined at a conc of 50 uM; type: functional; procedure, shortened: as §1
[17] = system: Human alphaherpesvirus 1; test: Antiviral activity against HSV-1 kinase mutant resistant to Tr7(ACV) was determined at a conc of 100 uM; type: functional; procedure, shortened: as §1
[18] = biological target: Cytidine deaminase (Homo sapiens) (UniProt P32320); test: Relative velocity was determined against deaminase purified from human acute myeloblastic leukemia cells
[19] = system: Human alphaherpesvirus 1; test: Antiviral activity against DNA polymerase mutant resistant to PFA 5a(PFA) was determined at a conc of 100 uM; type: functional; procedure, shortened: as §1
[20] = system: Human alphaherpesvirus 1; test: Antiviral activity against HSV-1 kinase mutant resistant to S1(ACV) was determined at a conc of 100 uM; type: functional; procedure, shortened: as §1
[21] = system: Human alphaherpesvirus 1; test: Antiviral activity against HSV-1 kinase mutant resistant to Tr7(ACV) was determined at a conc of 30 uM; type: functional; procedure, shortened: as §1
[22] = system: Human alphaherpesvirus 1; test: Antiviral activity against HSV-1 kinase mutant resistant to B3(BVdU) was determined at a conc of 30 uM; type: functional; procedure, shortened: as §1
[23] = system: Human alphaherpesvirus 1; test: Antiviral activity against HSV-1 kinase mutant resistant to SCS(parental) was determined at a conc of 30 uM; type: functional; procedure, shortened: as §1

| SMILES | Control [1] [%] | Control [2] [%] | Control [3] [%] | Control [4] [%] | Control [6] [%] | Control [7] [%] | Control [13] [%] | Control [14] [%] | further results |
| --- | --- | --- | --- | --- | --- | --- | --- | --- | --- |
| O=C(O)P(=O)(O)O [FOSCARNET] | 24 | 2.9 | 37 | 63 |  |  |  |  |  |
| Nc1ccn([C@H]2C[C@H](O)[C@@H](CO)O2)c(=O)n1 |  |  |  |  |  |  |  |  | Relative velocity [5]: 1 |
| C#Cc1cn(C2O[C@H](CO)[C@@H](O)[C@@H]2O)c(=O)nc1N (stereo not given in full) | 0.36 | 0.06 | 0.54 | 0 | 70 | 0.38 | 0.04 | 4.7 | Relative velocity [8]: 30%; Control [9]: 0.12%; Control [10]: 0.04%; Control [11]: 0.06%; Control [12]: 0.06%; Control [15]: 0.04%; Control [16]: 0.28%; Control [17]: 0.12%; Relative velocity [18]: 0.02; Control [19]: 0.1%; Control [20]: 59% |
| Nc1nc2c(ncn2COCCO)c(=O)[nH]1 [ACYCLOVIR] | 63 | 3 | 37 | 21 | 18 | 0.2 | 0.3 | 10 |  |
| O=c1[nH]c(=O)n([C@H]2C[C@H](O)[C@@H](CO)O2)cc1/C=C/Br [BRIVUDINE] |  |  |  |  |  |  |  |  | Control [21]: 0.8%; Control [22]: 52%; Control [23]: 0.4% |
